Experimental data taken from ChEMBL document CHEMBL1138317, “Antibacterial oxazolidinones possessing a novel C-5 side chain. (5R)-trans-3-[3-Fluoro-4- (1-oxotetrahydrothiopyran-4-yl)phenyl]-2- oxooxazolidine-5-carboxylic acid amide (PF-00422602), a new lead compound” (J Med Chem, 2007).
In brackets after ≈: the same amount, converted by molar mass.

Key:
[1] = Cmax in Sprague-Dawley rat at 20 mg/kg, po; type: ADME, organism-based; parameters: dose 20 mg/kg, route oral; settings: in vivo
[2] = Half life in Sprague-Dawley rat at 20 mg/kg, po; type: ADME, organism-based; parameters: dose 20 mg/kg, route oral; settings: in vivo
Streptococcus pneumoniae = assay: Antibacterial activity against levofloxacin-penicillin-resistant Streptococcus pneumoniae SV1 SP3 by microbroth technology; type: functional
Summary of the method: (§1)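 Drug-resistant panel strains (levofloxacin/oxacillin-resistant S. aureus, levofloxacin/penicillin-resistant S. pneumoniae, vancomycin-resistant E. faecalis and E. faecium). Broth microdilution MIC in µg/mL; value reported as MIC90 across the strains of each resistant group.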

Staphylococcus aureus [3] = assay: Antibacterial activity against Staphylococcus aureus UC76 in po dosed CD1 mouse systemic infection model assessed as mortality after 7 days; type: functional
Staphylococcus aureus [4] = assay: Antibacterial activity against levofloxacin-oxacillin-resistant Staphylococcus aureus UC76 SA1 by micro-broth technology; type: functional; summary of the method: as §1
Escherichia coli = assay: Inhibition of protein synthesis in Escherichia coli by cell-free transcription-translation assay; type: functional
Summary of the method: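 E. coli cell-free coupled transcription/translation run in microtiter format with a luciferase reporter; luminescence was the read-out for protein synthesis.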

Enterococcus faecalis = assay: Antibacterial activity against vancomycin-resistant Enterococcus faecalis MGH2 EF1 by microbroth technology; type: functional; summary of the method: as §1
Moraxella catarrhalis = assay: Antibacterial activity against Moraxella catarrhalis by microbroth technology; type: functional
Summary of the method: (§2)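 MIC determined by broth microdilution, reported in µg/mL.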

Enterococcus faecium = assay: Antibacterial activity against vancomycin-resistant Enterococcus faecium by micro-broth technology; type: functional; summary of the method: as §1
[5] = AUC in Sprague-Dawley rat at 20 mg/kg, po; type: ADME, organism-based, Plasma; parameters: dose 20 mg/kg, route oral; settings: Sprague-Dawley, plasma
[6] = Clearance in Sprague-Dawley rat at 10 mg/kg, iv; type: ADME, organism-based; parameters: dose 10 mg/kg, route intravenous; settings: in vivo
[7] = Bioavailability in Sprague-Dawley rat at 20 mg/kg, po; type: ADME, organism-based; settings: Sprague-Dawley, in vivo
[8] = molecular target: T1, Amine oxidase [flavin-containing] A (Homo sapiens, UniProt P21397); assay: Inhibition of human recombinant MAOA
T1 sequence (P21397 whole entry): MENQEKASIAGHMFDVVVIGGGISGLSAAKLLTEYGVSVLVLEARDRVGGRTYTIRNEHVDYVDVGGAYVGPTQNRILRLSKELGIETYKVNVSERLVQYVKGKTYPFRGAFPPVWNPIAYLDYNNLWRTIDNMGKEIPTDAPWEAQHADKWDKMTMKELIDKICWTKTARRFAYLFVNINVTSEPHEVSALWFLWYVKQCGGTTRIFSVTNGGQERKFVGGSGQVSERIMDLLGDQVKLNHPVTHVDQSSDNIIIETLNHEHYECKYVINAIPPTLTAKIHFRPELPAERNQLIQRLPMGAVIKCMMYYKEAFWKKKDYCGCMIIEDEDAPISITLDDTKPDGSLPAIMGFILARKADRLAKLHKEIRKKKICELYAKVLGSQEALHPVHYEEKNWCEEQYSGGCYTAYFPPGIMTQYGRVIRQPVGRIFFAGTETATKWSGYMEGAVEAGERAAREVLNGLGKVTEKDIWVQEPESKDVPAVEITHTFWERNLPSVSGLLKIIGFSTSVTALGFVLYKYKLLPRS

Haemophilus influenzae = assay: Antibacterial activity against Haemophilus influenzae by micro-broth technology; type: functional; summary of the method: as §2
[9] = Volume of distribution at steady state in Sprague-Dawley rat at 10 mg/kg, iv; type: ADME, organism-based; parameters: dose 10 mg/kg, route intravenous; settings: in vivo, read-out: Vdss

With `NC(=O)[C@H]1CN(c2cc(F)c(C3CC[S+]([O-])CC3)c(F)c2)C(=O)O1` (stereo not given in full) the Cmax [1] was 4690 ng/mL, the half-life [2] was 2.24 h and the MIC90 (Streptococcus pneumoniae) was 2 µg/mL (≈ 5.58 µM). For the same compound, the PD50 (Staphylococcus aureus [3]) was 1.1 mg/kg, the MIC90 (Staphylococcus aureus [4]) was 2 µg/mL (≈ 5.58 µM) and the IC50 (Escherichia coli) was 3.6 µM. For the same compound, the MIC90 (Enterococcus faecalis) was 2 µg/mL (≈ 5.58 µM), the MIC (Moraxella catarrhalis) was > 8 µg/mL and the MIC90 (Enterococcus faecium) was 2 µg/mL (≈ 5.58 µM). It also gave an AUC [5] of 15400 ng·h/mL, a clearance [6] of 12.8 mL/min/kg and a bioavailability [7] of 65%. For the same compound, the IC50 [8] was 355 µM, the MIC (Haemophilus influenzae) was > 8 µg/mL and the Vd [9] was 0.83 L/kg.
